Converted amounts (≈) assume the structure as drawn.
Assays:
Assay type in all cases: functional
Candida albicans = experiment: Antifungal activity against Candida albicans
How it was run: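 For Candida albicans: broth double-dilution in tubes, run in triplicate. Compound added as a 1 mg/mL DMF solution to the first of ten seeded-broth tubes (2 mL), then serially diluted by transfer. Fungal inoculum 5×10^5 cfu/mL; incubation at 30 °C for 48 h. MIC (µg/mL) by visual reading. Controls were DMF solvent, positive growth and standard drug.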

Proteus vulgaris = experiment: Antibacterial activity against Proteus vulgaris
How it was run: (§1)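 Twofold serial broth dilution in tubes, triplicate. Ten tubes of seeded broth (2 mL each); compound added as a 1 mg/mL DMF solution to the first tube, then serially transferred. Bacteria inoculated at 2×10^5 cfu/mL and incubated at 37 °C for 18–24 h. MIC (µg/mL) read visually. DMF solvent, positive growth and standard drug controls run alongside.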

Pseudomonas aeruginosa = experiment: Antibacterial activity against Pseudomonas aeruginosa; how it was run: as §1
Staphylococcus aureus = experiment: Antibacterial activity against Staphylococcus aureus; how it was run: as §1
Escherichia coli = experiment: Antibacterial activity against Escherichia coli; how it was run: as §1

Structure (SMILES) | MIC (Candida albicans) [µg/mL] | MIC (Proteus vulgaris) [µg/mL] | MIC (Pseudomonas aeruginosa) [µg/mL] | MIC (Staphylococcus aureus) [µg/mL] | MIC (Escherichia coli) [µg/mL]
COc1ccc(NC(=O)c2cc3c(CO)cnc(C)c3o/c2=N\c2ccc(Cl)c(Cl)c2)c(OC)c1 | 50 (≈ 97.2 µM) | 50 (≈ 97.2 µM) | 50 (≈ 97.2 µM) | 50 (≈ 97.2 µM) | 50 (≈ 97.2 µM)
CCOc1ccc(/N=c2\oc3c(C)ncc(CO)c3cc2C(=O)Nc2cccc(C)c2)cc1 | 50 (≈ 113 µM) | 50 (≈ 113 µM) | 25 (≈ 56.4 µM) | 50 (≈ 113 µM) | 50 (≈ 113 µM)
COc1ccc(NC(=O)c2cc3c(CO)cnc(C)c3o/c2=N\c2ccc(OC)c(OC)c2)c(OC)c1 | 50 (≈ 98.9 µM) | 50 (≈ 98.9 µM) | 50 (≈ 98.9 µM) | 25 (≈ 49.5 µM) | 50 (≈ 98.9 µM)
Cc1ccc(NC(=O)c2cc3c(CO)cnc(C)c3o/c2=N\c2ccc(Br)cc2)cc1 | 25 (≈ 52.3 µM) | 50 (≈ 105 µM) | 50 (≈ 105 µM) | 25 (≈ 52.3 µM) | 50 (≈ 105 µM)
Cc1ccc(NC(=O)c2cc3c(CO)cnc(C)c3o/c2=N\c2cccc(Cl)c2)cc1 | 25 (≈ 57.6 µM) | 50 (≈ 115 µM) | 50 (≈ 115 µM) | 50 (≈ 115 µM) | 50 (≈ 115 µM)
COc1ccc(/N=c2\oc3c(C)ncc(CO)c3cc2C(=O)Nc2cccc(C)c2)cc1OC | 50 (≈ 109 µM) | 100 (≈ 218 µM) | 100 (≈ 218 µM) | 50 (≈ 109 µM) | 50 (≈ 109 µM)
Cc1ccc(/N=c2\oc3c(C)ncc(CO)c3cc2C(=O)Nc2cccc(C)c2)cc1 | 50 (≈ 121 µM) | 50 (≈ 121 µM) | 50 (≈ 121 µM) | 50 (≈ 121 µM) | 50 (≈ 121 µM)
COc1cccc(/N=c2\oc3c(C)ncc(CO)c3cc2C(=O)Nc2ccc(C)cc2)c1 | 50 (≈ 116 µM) | 100 (≈ 233 µM) | 50 (≈ 116 µM) | 50 (≈ 116 µM) | 25 (≈ 58.2 µM)
Cc1ccc(NC(=O)c2cc3c(CO)cnc(C)c3o/c2=N\c2ccccc2I)cc1 | 50 (≈ 95.2 µM) | 100 (≈ 190 µM) | 50 (≈ 95.2 µM) | 25 (≈ 47.6 µM) | 50 (≈ 95.2 µM)
Cc1cccc(NC(=O)c2cc3c(CO)cnc(C)c3o/c2=N\c2ccc(C)c(C)c2)c1 | 12.5 (≈ 29.2 µM) | 50 (≈ 117 µM) | 12.5 (≈ 29.2 µM) | 50 (≈ 117 µM) | 25 (≈ 58.5 µM)
CCOC(=O)c1ccc(/N=c2\oc3c(C)ncc(CO)c3cc2C(=O)Nc2ccccc2)cc1 | 50 (≈ 109 µM) | 50 (≈ 109 µM) | 50 (≈ 109 µM) | 50 (≈ 109 µM) | 50 (≈ 109 µM)
Cc1cccc(NC(=O)c2cc3c(CO)cnc(C)c3o/c2=N\c2cccc(Cl)c2)c1 | 50 (≈ 115 µM) | 100 (≈ 230 µM) | 50 (≈ 115 µM) | 100 (≈ 230 µM) | 50 (≈ 115 µM)
CCc1ccccc1/N=c1\oc2c(C)ncc(CO)c2cc1C(=O)Nc1ccc(C)cc1 | 50 (≈ 117 µM) | 50 (≈ 117 µM) | 50 (≈ 117 µM) | 50 (≈ 117 µM) | 50 (≈ 117 µM)
Cc1cccc(NC(=O)c2cc3c(CO)cnc(C)c3o/c2=N\c2ccccc2)c1 | 12.5 (≈ 31.3 µM) | 50 (≈ 125 µM) | 25 (≈ 62.6 µM) | 100 (≈ 250 µM) | 50 (≈ 125 µM)
Cc1ccc2nc(-c3ccc(/N=c4\oc5c(C)ncc(CO)c5cc4C(=O)Nc4ccccc4)cc3)sc2c1 | 50 (≈ 93.9 µM) | 50 (≈ 93.9 µM) | 100 (≈ 188 µM) | 100 (≈ 188 µM) | 25 (≈ 46.9 µM)
COc1ccccc1/N=c1\oc2c(C)ncc(CO)c2cc1C(=O)Nc1ccc(C)cc1 | 25 (≈ 58.2 µM) | 100 (≈ 233 µM) | 50 (≈ 116 µM) | 100 (≈ 233 µM) | 50 (≈ 116 µM)
Cc1ccc(/N=c2\oc3c(C)ncc(CO)c3cc2C(=O)Nc2ccccc2C)cc1C | 100 (≈ 234 µM) | 50 (≈ 117 µM) | 25 (≈ 58.5 µM) | 100 (≈ 234 µM) | 50 (≈ 117 µM)
Cc1ccc(NC(=O)c2cc3c(CO)cnc(C)c3o/c2=N\c2ccc(Oc3ccccc3)cc2)cc1 | 12.5 (≈ 25.4 µM) | 50 (≈ 102 µM) | 50 (≈ 102 µM) | 50 (≈ 102 µM) | 50 (≈ 102 µM)

Structure (SMILES) | MIC (Candida albicans) [µg/mL] | MIC (Proteus vulgaris) [µg/mL] | MIC (Pseudomonas aeruginosa) [µg/mL] | MIC (Staphylococcus aureus) [µg/mL] | MIC (Escherichia coli) [µg/mL]
Cc1ncc(CO)c2cc(C(=O)Nc3ccccc3)/c(=N/c3ccccc3)oc12 | 50 (≈ 130 µM) | 50 (≈ 130 µM) | 50 (≈ 130 µM) | 50 (≈ 130 µM) | 25 (≈ 64.9 µM)
COc1ccc(NC(=O)c2cc3c(CO)cnc(C)c3o/c2=N\c2ccc(Cl)c(Cl)c2)cc1 | 12.5 (≈ 25.8 µM) | 25 (≈ 51.6 µM) | 25 (≈ 51.6 µM) | 12.5 (≈ 25.8 µM) | 25 (≈ 51.6 µM)
COc1cc(NC(=O)c2cc3c(CO)cnc(C)c3o/c2=N\c2ccc(C(N)=O)cc2)cc(OC)c1 | 25 (≈ 51.2 µM) | 50 (≈ 102 µM) | 50 (≈ 102 µM) | 50 (≈ 102 µM) | 50 (≈ 102 µM)
Cc1ncc(CO)c2cc(C(=O)Nc3ccccc3)/c(=N/c3ccc(Oc4ccccc4)cc3)oc12 | 50 (≈ 105 µM) | 50 (≈ 105 µM) | 50 (≈ 105 µM) | 50 (≈ 105 µM) | 25 (≈ 52.4 µM)
Cc1ncc(CO)c2cc(C(=O)Nc3ccccc3F)/c(=N/c3ccc(C(F)(F)F)cc3)oc12 | 25 (≈ 53 µM) | 100 (≈ 212 µM) | 50 (≈ 106 µM) | 50 (≈ 106 µM) | 50 (≈ 106 µM)
CCc1ccc(NC(=O)c2cc3c(CO)cnc(C)c3o/c2=N\c2ccc3c(c2)OCO3)cc1 | 12.5 (≈ 27.3 µM) | 50 (≈ 109 µM) | 50 (≈ 109 µM) | 100 (≈ 219 µM) | 50 (≈ 109 µM)
Cc1ncc(CO)c2cc(C(=O)Nc3ccccc3)/c(=N/c3ccc4c(c3)OCO4)oc12 | 50 (≈ 116 µM) | 50 (≈ 116 µM) | 50 (≈ 116 µM) | 50 (≈ 116 µM) | 25 (≈ 58.2 µM)
Cc1cc(C)cc(/N=c2\oc3c(C)ncc(CO)c3cc2C(=O)Nc2ccccc2C)c1 | 100 (≈ 234 µM) | 100 (≈ 234 µM) | 50 (≈ 117 µM) | 100 (≈ 234 µM) | 100 (≈ 234 µM)
CCc1cccc(/N=c2\oc3c(C)ncc(CO)c3cc2C(=O)Nc2ccccc2)c1 | 100 (≈ 242 µM) | 100 (≈ 242 µM) | 100 (≈ 242 µM) | 100 (≈ 242 µM) | 100 (≈ 242 µM)
Cc1cccc(/N=c2\oc3c(C)ncc(CO)c3cc2C(=O)Nc2ccccc2C)c1 | 12.5 (≈ 30.2 µM) | 25 (≈ 60.5 µM) | 50 (≈ 121 µM) | 100 (≈ 242 µM) | 50 (≈ 121 µM)
CCc1ccc(/N=c2\oc3c(C)ncc(CO)c3cc2C(=O)Nc2ccccc2)cc1 | 50 (≈ 121 µM) | 50 (≈ 121 µM) | 50 (≈ 121 µM) | 50 (≈ 121 µM) | 50 (≈ 121 µM)
COc1cc(/N=c2\oc3c(C)ncc(CO)c3cc2C(=O)Nc2cccc(C)c2)cc(OC)c1 | 12.5 (≈ 27.2 µM) | 100 (≈ 218 µM) | 50 (≈ 109 µM) | 25 (≈ 54.4 µM) | 100 (≈ 218 µM)
COc1ccc(/N=c2\oc3c(C)ncc(CO)c3cc2C(=O)Nc2cccc(C)c2)c(OC)c1 | 50 (≈ 109 µM) | 50 (≈ 109 µM) | 25 (≈ 54.4 µM) | 50 (≈ 109 µM) | 50 (≈ 109 µM)
Cc1cccc(/N=c2\oc3c(C)ncc(CO)c3cc2C(=O)Nc2ccccc2)c1 | 100 (≈ 250 µM) | 100 (≈ 250 µM) | 100 (≈ 250 µM) | 100 (≈ 250 µM) | 100 (≈ 250 µM)
Cc1ccc(NC(=O)c2cc3c(CO)cnc(C)c3o/c2=N\c2ccc(Cl)c(Cl)c2)cc1 | 25 (≈ 53.4 µM) | 50 (≈ 107 µM) | 50 (≈ 107 µM) | 100 (≈ 214 µM) | 100 (≈ 214 µM)
COc1cc(/N=c2\oc3c(C)ncc(CO)c3cc2C(=O)Nc2ccccc2)cc(OC)c1 | 100 (≈ 224 µM) | 50 (≈ 112 µM) | 25 (≈ 56.1 µM) | 50 (≈ 112 µM) | 50 (≈ 112 µM)
O=C(O)c1cn(C2CC2)c2cc(N3CCNCC3)c(F)cc2c1=O [CIPROFLOXACIN] | – | 12.5 (≈ 37.7 µM) | – | – | 25 (≈ 75.4 µM)
OC(Cn1cncn1)(Cn1cncn1)c1ccc(F)cc1F [FLUCONAZOLE] | 50 (≈ 163 µM) | – | – | – | –
